Laboratory results reported in ChEMBL document CHEMBL3421612, “Identification of an anti-inflammatory derivative with anti-cancer potential: The impact of each of its structural components on inflammatory responses in macrophages and bladder cancer cells” (2015).
The source made the active and inactive calls. No cut-off for these calls is given here.

Experiments:
[1] = test system: MB49-I; assay: (§1) Antiinflammatory activity against mouse MB49-I cells assessed as inhibition of IFN-gamma/TNFalpha-NO production pretreated at 10 uM after 24 hrs by Griess reaction relative to vehicle treated control; type: functional
Outline: (§2)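 Cells seeded at 25 × 10³ per well, pretreated 3 h with test agents, washed twice with 10% FBS RPMI-1640, then stimulated 24 h with IFNγ plus TNFα. NO was quantified as nitrite using the Griess reaction (sulfanilic acid diazotization coupled to N-(1-naphthyl)ethylenediamine), absorbance at 548 nm, compared with cytokine-only control cells.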

[2] = test system: MB49-I; assay: (§3) Antiinflammatory activity against mouse MB49-I cells assessed as inhibition of IFN-gamma/TNFalpha-NO production pretreated at 50 uM after 24 hrs by Griess reaction relative to vehicle treated control; type: functional; outline: as §2
[3] = test system: THP-1; assay: Reduction in IFN-gamma-induced STAT1 phosphorylation in human THP1 cells assessed as fold decrease at 10 uM after 30 mins by densitometric analysis relative to vehicle treated control; type: functional; settings: THP-1, 0.5 h
Outline: (§4)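 PMA-differentiated THP1 macrophages at 750 × 10³ cells/mL were pretreated 30 min with DMSO or compound at 10 or 50 μM, washed, then harvested immediately or after 30 min of 50 U/mL IFNγ (pSTAT1) or 25 ng/mL IL6 (pSTAT3). Lysates were run on reducing SDS-PAGE and immunoblotted for pSTAT1/pSTAT3, with blots reprobed for total STAT; phosphorylation was expressed as fold induction.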

[4] = test system: THP-1; assay: Reduction in IFN-gamma-induced STAT1 phosphorylation in human THP1 cells assessed as fold decrease at 50 uM after 30 mins by densitometric analysis relative to vehicle treated control; type: functional; settings: THP-1, 0.5 h; outline: as §4
[5] = test system: THP-1; assay: Reduction in IL6-induced STAT3 phosphorylation in human THP1 cells assessed as fold decrease at 10 uM after 30 mins by densitometric analysis relative to vehicle treated control; type: functional; settings: THP-1, 0.5 h; outline: as §4
[6] = test system: THP-1; assay: Reduction in IL6-induced STAT3 phosphorylation in human THP1 cells assessed as fold decrease at 50 uM after 30 mins by densitometric analysis relative to vehicle treated control; type: functional; settings: THP-1, 0.5 h; outline: as §4
[7] = Reduction in IFN-gamma-induced MHC2 expression in human THP1 cells assessed as fold decrease pretreated at 10 uM after 48 hrs by flow cytometry relative to vehicle treated control; type: functional, cell-based; settings: THP-1
Outline: (§5)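 PMA-differentiated GFP-THP1 macrophages at 750 × 10⁴ cells/mL were pretreated 3 h with DMSO or compound, then left untreated or stimulated 48 h with 50 U/mL IFNγ. Surface CD40 and MHC-II were quantified by flow cytometry as fold change versus resting cells.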

[8] = Reduction in IFN-gamma-induced CD40 expression in human THP1 cells assessed as fold decrease pretreated at 10 uM after 48 hrs by flow cytometry relative to vehicle treated control; type: functional, cell-based; settings: THP-1; outline: as §5
[9] = test system: J774.A1; assay: Reduction in IFN-gamma/TNFalpha-induced NO production in mouse J774A.1 cells pretreated at 10 uM measured for 24 hrs by Griess reaction relative to vehicle treated control; type: functional; outline: as §2
[10] = test system: J774.A1; assay: Reduction in IFN-gamma/TNFalpha-induced NO production in mouse J774A.1 cells pretreated at 50 uM measured for 24 hrs by Griess reaction relative to vehicle treated control; type: functional; outline: as §2
[11] = test system: MB49-I; assay: Antiproliferative activity against mouse MB49-I cells assessed as induction of IFN-gamma/TNFalpha-induced loss of cell viability at 10 uM after 24 hrs by MTT assay relative to control; type: functional, cell-based
Outline: (§6)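 MB49-I cells plated at 5 × 10³ per well and cultured 24 h. Pretreated 3 h with DMSO or compound at 0–50 μM, then incubated 24 h with or without IFNγ plus TNFα. MTT added for 3 h, solubilized overnight in 10% SDS/10 mM HCl, and absorbance read at 580 nm.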

[12] = (§7) Antiproliferative activity against mouse MB49-I cells assessed as induction of IFN-gamma/TNFalpha-induced loss of cell viability at 25 uM after 24 hrs by MTT assay relative to control; type: functional; outline: as §6
[13] = (§8) Antiproliferative activity against mouse MB49-I cells assessed as induction of IFN-gamma/TNFalpha-induced loss of cell viability at 37.5 uM after 24 hrs by MTT assay relative to control; type: functional; outline: as §6
[14] = (§9) Antiproliferative activity against mouse MB49-I cells assessed as induction of IFN-gamma/TNFalpha-induced loss of cell viability at 50 uM after 24 hrs by MTT assay relative to control; type: functional; outline: as §6
[15] = as §1; type: functional; outline: as §2
[16] = as §3; type: functional; outline: as §2
[17] = Reduction in IFN-gamma-induced CD40 expression in human THP1 cells assessed as fold decrease pretreated at 25 uM after 48 hrs by flow cytometry relative to vehicle treated control; type: functional, cell-based; settings: THP-1; outline: as §5
[18] = Reduction in IFN-gamma-induced MHC2 expression in human THP1 cells assessed as fold decrease pretreated at 25 uM after 48 hrs by flow cytometry relative to vehicle treated control; type: functional, cell-based; settings: THP-1; outline: as §5
[19] = test system: MB49-I; assay: as §7; type: functional; outline: as §6
[20] = test system: MB49-I; assay: as §8; type: functional; outline: as §6
[21] = test system: MB49-I; assay: as §9; type: functional; outline: as §6

## O=C1C=CC(=O)O1
[1]
  inhibition: inactive
[2]
  inhibition: inactive

## Nc1ccc(C(=O)O)cc1
[1]
  inhibition: inactive
[2]
  inhibition: inactive

## O=C(O)/C=C\C(=O)Nc1ccccc1
[1]
  inhibition: inactive
[2]
  inhibition: inactive

## O=C(O)c1ccc(N2C(=O)C=CC2=O)cc1
[1]
  inhibition: inactive
[2]
  inhibition: inactive

## CC(C)(C)OC(=O)NNC(=O)c1ccc(N2C(=O)C=CC2=O)cc1
[3]
  inhibition at 10 µM: 38%
[4]
  inhibition at 50 µM: 71%
[5]
  inhibition at 10 µM: 64%
[6]
  inhibition at 50 µM: 85%
[7]
  inhibition: 49%
[8]
  inhibition: 87%
[9]
  inhibition at 10 µM: 46%
[10]
  inhibition at 50 µM: 91%
[11]
  Activity: inactive
[12]
  inhibition at 25 µM: 19%
[13]
  inhibition at 37.5 µM: 45%
[14]
  inhibition at 50 µM: 50%
[15]
  inhibition at 10 µM: 40%
[16]
  inhibition at 50 µM: 81%

## O=C(O)/C=C\C(=O)Nc1ccc(C(=O)O)cc1
[1]
  inhibition: inactive
[2]
  inhibition: inactive

## CC(C)(C)OC(=O)NNC(=O)c1ccccc1
[1]
  Activity: inactive
[2]
  Activity: inactive

## NNC(=O)c1ccc(N2C(=O)C=CC2=O)cc1
[3]
  inhibition at 10 µM: 16%
[4]
  inhibition at 50 µM: 66%
[5]
  inhibition at 10 µM: 15%
[6]
  inhibition at 50 µM: 38%
[17]
  inhibition: 43%
[18]
  inhibition: 23%
[9]
  inhibition at 10 µM: 24%
[10]
  inhibition at 50 µM: 69%
[11]
  Activity: inactive
[19]
  inhibition: inactive
[20]
  inhibition: inactive
[21]
  inhibition: inactive
[15]
  inhibition at 10 µM: 21%
[16]
  inhibition at 50 µM: 72%

## O=C1C=CC(=O)N1c1ccccc1
[1]
  inhibition: inactive
[2]
  inhibition: inactive
